Tests used:
[1] = tested on: Radical scavenging activity; test: Antioxidant activity assessed as DPPH radical scavenging activity after 30 mins; type: functional
Summary of the method: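 10 µL DMSO sample dilutions (DMSO alone as control) added to 190 µL of 1.5 × 10^-4 M ethanolic DPPH radical. Incubated 30 min at 25 °C, then A517 read at steady state. % scavenged = (1 − Atest/Acontrol) × 100. EC50 is the concentration scavenging 50% of the DPPH radical.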

[2] = Antioxidant activity assessed as ABTS radical scavenging activity after 7 mins

SMILES	EC50 [1] [µM]	EC50 [2] [µM]
COc1ccc(O)c(C(C)(C)C)c1.COc1ccc(O)cc1C(C)(C)C [BUTYLATED HYDROXYANISOLE]	97.1	11.7
C/C=C/c1cc2c(c(=O)o1)-c1c(O)c(O)c(OC)c(C=O)c1CO2 [CYATHUSAL A]	41.6	7.86
C/C=C/c1cc2c(c(=O)o1)-c1c(O)c(O)c(OC)c(C=O)c1C(O)O2 (configuration not stated) [CYATHUSAL B]	46	11.1
C/C=C/c1cc2c(c(=O)o1)-c1c(O)c(O)c(OC)c(C=O)c1C(OC(C)C)O2 (configuration not stated) [CYATHUSAL C]	26.6	9.1
C/C=C/c1cc2c(c(=O)o1)-c1c(O)c(O)c(OC)c(C=O)c1C(OC)O2 (configuration not stated) [PULVINATAL]	28.6	8.36
Cc1c(C)c2c(c(C)c1O)CCC(C)(C(=O)O)O2 (configuration not stated) [TROLOX]	37.6	14.5

Source: ChEMBL document CHEMBL1143704, “Cyathusals A, B, and C, antioxidants from the fermented mushroom Cyathus stercoreus” (J Nat Prod, 2007)
